{
  "source": "ChEMBL document CHEMBL1155077",
  "about": "“Kinesin spindle protein (KSP) inhibitors. 9. Discovery of (2S)-4-(2,5-difluorophenyl)-n-[(3R,4S)-3-fluoro-1-methylpiperidin-4-yl]-2-(hydroxymethyl)-N-methyl-2-phenyl-2,5-dihydro-1H-pyrrole-1-carboxamide (MK-0731) for the treatment of taxane-refractory cancer” (J Med Chem, 2008)",
  "key": {"[1]": {"experiment": "Induction of apoptosis in human […] cells assessed as caspase 3 activation after 48 hrs by fluorescent assay", "type": "functional, cell-based", "outline": "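A2780 cells seeded 20 000/well, grown overnight, then treated in triplicate 48 h with vehicle or compound, 300 to 0.415 nM (7-point, 3-fold series), 0.1% DMSO final.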"}, "[2]": {"experiment": "Volume of distribution at steady state in rhesus monkey at 0.4 mg/kg, iv", "type": "ADME, organism-based, Macaca mulatta", "design": "dose 0.4 mg/kg, route intravenous", "details": "in vivo, read-out: Vdss"}, "[3]": {"target": "Centromere-associated protein E (Homo sapiens, UniProt Q02224)", "sequence (Q02224 whole entry)": "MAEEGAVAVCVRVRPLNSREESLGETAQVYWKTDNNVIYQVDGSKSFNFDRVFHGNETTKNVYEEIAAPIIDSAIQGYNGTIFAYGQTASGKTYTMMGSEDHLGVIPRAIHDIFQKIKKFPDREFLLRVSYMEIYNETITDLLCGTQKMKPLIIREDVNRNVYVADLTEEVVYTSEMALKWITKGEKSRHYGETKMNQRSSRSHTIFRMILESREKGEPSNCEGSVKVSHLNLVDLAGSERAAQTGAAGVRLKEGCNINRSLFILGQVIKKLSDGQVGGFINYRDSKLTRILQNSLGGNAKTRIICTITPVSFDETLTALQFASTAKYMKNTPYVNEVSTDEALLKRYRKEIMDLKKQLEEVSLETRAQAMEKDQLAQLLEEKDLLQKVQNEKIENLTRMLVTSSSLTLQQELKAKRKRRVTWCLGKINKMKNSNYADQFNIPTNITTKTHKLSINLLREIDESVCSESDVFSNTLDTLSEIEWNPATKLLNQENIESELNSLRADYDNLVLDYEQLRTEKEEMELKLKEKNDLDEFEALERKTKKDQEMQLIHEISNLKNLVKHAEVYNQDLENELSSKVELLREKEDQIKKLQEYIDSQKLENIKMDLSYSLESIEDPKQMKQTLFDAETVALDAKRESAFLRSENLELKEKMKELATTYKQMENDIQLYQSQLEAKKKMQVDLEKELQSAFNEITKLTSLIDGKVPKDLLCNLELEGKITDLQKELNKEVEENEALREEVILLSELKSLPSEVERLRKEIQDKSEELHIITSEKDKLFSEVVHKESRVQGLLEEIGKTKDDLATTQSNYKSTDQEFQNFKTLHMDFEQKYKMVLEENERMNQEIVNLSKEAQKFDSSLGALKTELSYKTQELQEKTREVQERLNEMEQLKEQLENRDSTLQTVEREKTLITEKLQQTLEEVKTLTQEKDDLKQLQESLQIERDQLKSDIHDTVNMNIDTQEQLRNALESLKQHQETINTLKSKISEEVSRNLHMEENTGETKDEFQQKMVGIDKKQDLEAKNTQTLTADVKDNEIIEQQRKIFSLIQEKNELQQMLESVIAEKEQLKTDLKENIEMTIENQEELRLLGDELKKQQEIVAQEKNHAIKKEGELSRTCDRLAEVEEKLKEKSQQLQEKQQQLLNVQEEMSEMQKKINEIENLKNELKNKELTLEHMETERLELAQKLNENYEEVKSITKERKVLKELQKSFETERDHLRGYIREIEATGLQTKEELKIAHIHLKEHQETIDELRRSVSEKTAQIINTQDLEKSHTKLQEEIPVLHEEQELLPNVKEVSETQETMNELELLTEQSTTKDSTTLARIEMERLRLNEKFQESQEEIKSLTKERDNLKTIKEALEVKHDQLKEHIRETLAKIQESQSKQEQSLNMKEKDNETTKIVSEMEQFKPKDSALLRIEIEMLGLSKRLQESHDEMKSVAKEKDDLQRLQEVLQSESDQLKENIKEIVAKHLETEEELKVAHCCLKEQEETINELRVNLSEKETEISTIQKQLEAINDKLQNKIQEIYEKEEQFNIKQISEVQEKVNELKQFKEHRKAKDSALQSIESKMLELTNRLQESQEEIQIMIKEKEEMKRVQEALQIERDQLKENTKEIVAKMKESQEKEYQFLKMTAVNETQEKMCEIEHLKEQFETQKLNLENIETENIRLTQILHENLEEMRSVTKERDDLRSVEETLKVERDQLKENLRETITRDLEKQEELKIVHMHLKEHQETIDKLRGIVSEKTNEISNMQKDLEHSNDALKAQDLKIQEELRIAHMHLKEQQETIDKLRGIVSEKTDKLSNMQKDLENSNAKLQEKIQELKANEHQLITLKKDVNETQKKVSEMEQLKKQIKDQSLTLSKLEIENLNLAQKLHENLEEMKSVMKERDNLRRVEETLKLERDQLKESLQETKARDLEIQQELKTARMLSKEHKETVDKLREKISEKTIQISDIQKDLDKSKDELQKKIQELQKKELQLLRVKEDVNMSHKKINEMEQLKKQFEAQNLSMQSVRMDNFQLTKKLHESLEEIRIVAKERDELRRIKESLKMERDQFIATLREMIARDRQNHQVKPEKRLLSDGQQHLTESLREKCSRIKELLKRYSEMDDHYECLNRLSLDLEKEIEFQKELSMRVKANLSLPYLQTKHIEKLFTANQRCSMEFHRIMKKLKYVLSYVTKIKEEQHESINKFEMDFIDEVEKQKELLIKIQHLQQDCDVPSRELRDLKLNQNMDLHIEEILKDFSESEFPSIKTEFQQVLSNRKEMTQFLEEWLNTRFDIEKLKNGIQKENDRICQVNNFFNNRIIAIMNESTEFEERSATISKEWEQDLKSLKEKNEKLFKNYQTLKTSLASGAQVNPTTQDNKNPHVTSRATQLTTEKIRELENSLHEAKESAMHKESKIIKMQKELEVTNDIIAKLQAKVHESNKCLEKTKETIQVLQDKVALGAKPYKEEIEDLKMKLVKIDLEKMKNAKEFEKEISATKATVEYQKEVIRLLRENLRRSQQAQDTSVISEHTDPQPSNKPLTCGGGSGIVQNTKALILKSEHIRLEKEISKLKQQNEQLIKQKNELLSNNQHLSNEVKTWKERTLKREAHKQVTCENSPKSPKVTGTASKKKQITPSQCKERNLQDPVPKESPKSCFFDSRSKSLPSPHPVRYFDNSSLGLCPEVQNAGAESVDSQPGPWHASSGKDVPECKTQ", "experiment": "Inhibition of cloned human CENP-E"}, "[4]": {"experiment": "Effect on […] formation in human […] cells assessed as mitotic spindles at 50 nM after 16 hrs by fluorescence microscopy", "type": "functional", "outline": "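A2780 cells grown in slide chambers, exposed 16 h to 5 or 50 nM compound or 0.1% DMSO. Fixed/permeabilized in PIPES buffer pH 6.8 with Triton X-100 and 4% formaldehyde, blocked with 2% BSA, stained with anti-α-tubulin (DM1, 12 h 4 °C), FITC secondary and Hoechst 33342; spindles viewed by fluorescence microscopy.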"}, "[5]": {"experiment": "Inhibition of human KSP in presence of 30% mouse serum", "outline": "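KSP ATPase assay as the primary one (0.25 nM KSP motor domain, microtubules, 1 mM ATP, pH 6.8, 3 h at RT, quinaldine red phosphate read-out), run with 30% mouse serum dialysed against reaction buffer (12-14 kDa cutoff). Mean of at least 3 experiments unless noted.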"}, "A2780": {"system": "A2780", "experiment": "Inhibition of tumor growth in human A2780 cells xenografted clr:NU/NU-nuBR mouse assessed as change in tumor volume at 100 mg/kg, sc administered q4d x 3 dosing schedule"}, "[6]": {"experiment": "Toxicity in clr:NU/NU-nuBR mouse assessed as maximum tolerated dose after 24 hrs", "type": "organism-based", "details": "in vivo", "outline": "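Naive, non-xenografted mice, in a large cohort. Drug was given by continuous delivery from subcutaneously implanted osmotic minipumps over 24 h. The maximum tolerated dose was set with survival as the end point, and peripheral blood counts were followed to assess myelosuppression.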"}, "Rattus norvegicus": {"system": "Rattus norvegicus", "experiment": "Acute toxicity in rat at 15 mg/kg, iv", "type": "organism-based", "design": "dose 15 mg/kg, route intravenous", "details": "in vivo"}, "[7]": {"experiment": "Volume of distribution at steady state in rat at 1 mg/kg, iv", "type": "ADME, organism-based", "design": "dose 1 mg/kg, route intravenous", "details": "in vivo, read-out: Vdss"}, "[8]": {"experiment": "Clearance in rhesus monkey at 0.4 mg/kg, iv", "type": "ADME, organism-based, Macaca mulatta", "design": "dose 0.4 mg/kg, route intravenous", "details": "in vivo"}, "[9]": {"target": "Kinesin-like protein KIF14 (Homo sapiens, UniProt Q15058)", "sequence (Q15058 whole entry)": "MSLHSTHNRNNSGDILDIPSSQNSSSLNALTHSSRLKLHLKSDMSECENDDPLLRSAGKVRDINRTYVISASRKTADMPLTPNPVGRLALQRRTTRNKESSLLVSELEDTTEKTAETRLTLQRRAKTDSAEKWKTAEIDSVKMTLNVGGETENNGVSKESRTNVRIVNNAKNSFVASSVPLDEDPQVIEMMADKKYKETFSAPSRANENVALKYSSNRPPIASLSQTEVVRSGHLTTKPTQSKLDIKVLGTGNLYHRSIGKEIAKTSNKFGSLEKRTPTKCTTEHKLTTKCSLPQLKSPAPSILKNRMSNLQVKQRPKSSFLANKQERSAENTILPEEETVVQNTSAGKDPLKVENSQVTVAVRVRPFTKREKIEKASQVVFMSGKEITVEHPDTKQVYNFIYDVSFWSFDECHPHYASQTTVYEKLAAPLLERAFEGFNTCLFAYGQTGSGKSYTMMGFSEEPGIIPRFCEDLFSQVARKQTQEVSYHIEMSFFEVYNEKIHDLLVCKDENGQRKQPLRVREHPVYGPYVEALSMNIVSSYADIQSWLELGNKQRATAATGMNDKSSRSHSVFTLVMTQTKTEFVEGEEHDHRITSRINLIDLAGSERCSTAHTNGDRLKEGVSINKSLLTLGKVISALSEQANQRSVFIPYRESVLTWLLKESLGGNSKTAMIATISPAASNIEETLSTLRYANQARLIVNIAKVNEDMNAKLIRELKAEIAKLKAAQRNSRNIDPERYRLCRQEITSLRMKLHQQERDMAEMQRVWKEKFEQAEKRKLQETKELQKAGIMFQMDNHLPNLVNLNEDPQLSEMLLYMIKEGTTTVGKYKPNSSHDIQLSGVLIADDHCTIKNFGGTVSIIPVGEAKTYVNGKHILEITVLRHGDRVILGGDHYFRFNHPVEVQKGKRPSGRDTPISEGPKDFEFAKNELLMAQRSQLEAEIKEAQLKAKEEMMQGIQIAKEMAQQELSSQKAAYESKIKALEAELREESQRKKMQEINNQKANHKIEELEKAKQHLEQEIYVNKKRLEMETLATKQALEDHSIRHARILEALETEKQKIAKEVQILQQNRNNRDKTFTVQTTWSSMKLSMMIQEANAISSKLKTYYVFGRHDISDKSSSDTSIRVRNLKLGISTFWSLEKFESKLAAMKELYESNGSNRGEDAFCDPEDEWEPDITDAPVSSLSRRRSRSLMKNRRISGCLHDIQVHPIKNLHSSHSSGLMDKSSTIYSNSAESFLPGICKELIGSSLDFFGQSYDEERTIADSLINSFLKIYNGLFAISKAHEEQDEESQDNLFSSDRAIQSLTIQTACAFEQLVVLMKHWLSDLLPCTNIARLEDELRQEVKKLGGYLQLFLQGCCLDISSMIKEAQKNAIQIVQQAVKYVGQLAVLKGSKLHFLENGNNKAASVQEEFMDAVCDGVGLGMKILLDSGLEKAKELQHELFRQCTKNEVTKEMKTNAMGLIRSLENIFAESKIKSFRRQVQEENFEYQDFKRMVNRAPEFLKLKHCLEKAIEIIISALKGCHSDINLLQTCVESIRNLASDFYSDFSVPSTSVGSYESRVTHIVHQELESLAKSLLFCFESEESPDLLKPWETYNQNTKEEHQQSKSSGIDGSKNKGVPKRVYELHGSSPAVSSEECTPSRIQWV", "experiment": "Inhibition of cloned human Kif14"}, "KB-v [10]": {"system": "KB-v", "experiment": "Inhibition of tumor growth in human KB-v cells expressing MDR1 xenografted clr:NU/NU-nuBR mouse assessed as change in tumor volume at 20 mg/kg, ip administered qd x 5 dosing schedule relative to control", "type": "functional, organism-based", "design": "dose 20 mg/kg", "outline": "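Nude mice bearing contralateral sc KB-3-1 (2.5 million) and KB-v-1 (9 million) flank tumors, 250-500 mm³ at day 13-14, groups of 10-12. Paclitaxel 20 mg/kg/day ip in ethanol/Cremophor/saline (10:10:80), qd × 5. Volumes by calipers, (W² × L)/2, change from initial; % T/C versus control.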"}, "[11]": {"experiment": "Half life in rat at 1 mg/kg, iv", "type": "ADME, organism-based", "design": "dose 1 mg/kg, route intravenous", "details": "in vivo"}, "[12]": {"target": "T1, Kinesin-like protein KIF23 (Homo sapiens, UniProt Q02241)", "T1 sequence (Q02241 whole entry)": "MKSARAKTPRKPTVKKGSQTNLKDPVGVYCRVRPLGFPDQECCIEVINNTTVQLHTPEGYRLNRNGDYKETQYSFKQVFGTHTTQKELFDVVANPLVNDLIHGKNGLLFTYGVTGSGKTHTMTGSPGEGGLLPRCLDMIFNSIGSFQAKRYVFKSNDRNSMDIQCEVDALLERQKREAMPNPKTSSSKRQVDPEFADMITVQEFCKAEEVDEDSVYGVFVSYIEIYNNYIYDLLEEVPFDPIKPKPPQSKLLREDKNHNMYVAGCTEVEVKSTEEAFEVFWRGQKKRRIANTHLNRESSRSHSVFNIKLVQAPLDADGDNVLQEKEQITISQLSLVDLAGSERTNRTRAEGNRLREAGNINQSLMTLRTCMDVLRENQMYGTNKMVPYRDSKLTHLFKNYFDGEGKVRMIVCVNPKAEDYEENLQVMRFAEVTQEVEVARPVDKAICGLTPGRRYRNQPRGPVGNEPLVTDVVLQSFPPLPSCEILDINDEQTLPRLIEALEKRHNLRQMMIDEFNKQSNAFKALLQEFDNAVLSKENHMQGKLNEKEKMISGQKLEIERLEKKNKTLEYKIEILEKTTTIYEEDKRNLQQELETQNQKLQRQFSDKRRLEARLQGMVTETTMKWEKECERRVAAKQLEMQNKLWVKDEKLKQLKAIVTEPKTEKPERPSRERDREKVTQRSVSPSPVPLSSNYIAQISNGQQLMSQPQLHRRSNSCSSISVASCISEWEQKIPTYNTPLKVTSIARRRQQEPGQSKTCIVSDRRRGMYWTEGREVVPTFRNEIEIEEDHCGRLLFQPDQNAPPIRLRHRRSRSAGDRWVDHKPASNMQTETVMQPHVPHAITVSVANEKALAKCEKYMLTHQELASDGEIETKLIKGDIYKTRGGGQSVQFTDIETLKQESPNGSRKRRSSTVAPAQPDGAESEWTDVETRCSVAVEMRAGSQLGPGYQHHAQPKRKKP", "experiment": "Inhibition of cloned human MKLP1"}, "[13]": {"experiment": "Dissociation constant, pKa by Sirius GLpKa titrator", "type": "physicochemical", "outline": "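Potentiometric pKa measured on a Sirius GLpKa titrator; mean of n = 3 determinations unless marked as a single determination.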"}, "KB-v [14]": {"system": "KB-v", "experiment": "Inhibition of tumor growth in human KB-v cells expressing MDR1 xenografted clr:NU/NU-nuBR mouse assessed as change in tumor volume at 40 mg/kg, sc administered qd x 1 dosing schedule relative to control"}, "[15]": {"experiment": "Aqueous solubility at pH 4.3", "type": "physicochemical", "details": "aqueous solution"}, "[16]": {"experiment": "Half life in dog at 0.4 mg/kg, iv", "type": "ADME, organism-based, Canis lupus familiaris", "design": "dose 0.4 mg/kg, route intravenous", "details": "in vivo"}, "[17]": {"experiment": "Volume of distribution at steady state in dog at 0.4 mg/kg, iv", "type": "ADME, organism-based, Canis lupus familiaris", "design": "dose 0.4 mg/kg, route intravenous", "details": "in vivo, read-out: Vdss"}, "[18]": {"experiment": "Ratio of IC50 for induction of mitotic arrest in human […] to IC50 for induction of mitotic arrest in […] human KB-V-1 cells", "type": "functional", "outline": "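Phospho-nucleolin mitotic-arrest assay in parental KB-3-1 and MDR1-overexpressing KB-V-1 cells (>500-fold higher MDR1 mRNA). Cells were treated in triplicate for 16 h across 10 000 to 0.1 nM (11-point, half-log series; 0.1% DMSO final). Total nucleolin was bead-captured from lysates and phospho-nucleolin detected by TG3 antibody plus a ruthenium-labelled secondary. Ratio = IC50 (KB-V-1) / IC50 (KB-3-1).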"}, "[19]": {"experiment": "Toxicity in human A2780 cells xenografted clr:NU/NU-nuBR mouse assessed as maximum tolerated dose", "type": "organism-based", "details": "in vivo", "outline": "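Maximum tolerated dose was set in protocols in naive mice that varied dose, vehicle and frequency, with survival as the end point and peripheral blood counts tracked. The schedule was sc injection every 4 days × 3 in saline acidified to pH 4.0, 100 µL per dose.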"}, "[20]": {"experiment": "Clearance in dog at 0.4 mg/kg, iv", "type": "ADME, organism-based, Canis lupus familiaris", "design": "dose 0.4 mg/kg, route intravenous", "details": "in vivo"}},
  "note": "The source made the active and inactive calls.",
  "data": [
    {"smiles": "CN1CC[C@H](N(C)C(=O)N2CC(c3cc(F)ccc3F)=C[C@@]2(CO)c2ccccc2)[C@H](F)C1", "values": [
      {"measurement": "EC50", "setting": "[1]", "result": 2.7, "unit": "nM"},
      {"measurement": "Vd", "setting": "[2]", "result": 2.3, "unit": "L/kg"},
      {"measurement": "IC50", "setting": "[3]", "result": "> 50000", "unit": "nM"},
      {"measurement": "Activity", "setting": "[4]", "result": 90, "unit": "%"},
      {"measurement": "IC50", "setting": "[5]", "result": 29.1, "unit": "nM"},
      {"measurement": "Activity", "setting": "A2780", "result": "Active"},
      {"measurement": "MTD at 24 h", "setting": "[6]", "result": 12, "unit": "mg/kg"},
      {"measurement": "Activity", "setting": "Rattus norvegicus", "result": "Non-toxic"},
      {"measurement": "Vd", "setting": "[7]", "result": 3, "unit": "L/kg"},
      {"measurement": "clearance", "setting": "[8]", "result": 23.1, "unit": "mL/min/kg"},
      {"measurement": "IC50", "setting": "[9]", "result": "> 50000", "unit": "nM"},
      {"measurement": "Activity", "setting": "KB-v [10]", "result": "inactive"},
      {"measurement": "half-life", "setting": "[11]", "result": 1, "unit": "h"},
      {"measurement": "IC50", "setting": "[12]", "result": "> 50000", "unit": "nM"},
      {"measurement": "pKa", "setting": "[13]", "result": 7.6},
      {"measurement": "Activity", "setting": "KB-v [14]", "result": "Active"},
      {"measurement": "solubility", "setting": "[15]", "result": "> 50", "unit": "mg/mL"},
      {"measurement": "half-life", "setting": "[16]", "result": 2, "unit": "h"},
      {"measurement": "Vd", "setting": "[17]", "result": 1.6, "unit": "L/kg"},
      {"measurement": "Ratio", "setting": "[18]", "result": 4.5},
      {"measurement": "MTD", "setting": "[19]", "result": 100, "unit": "mg/kg"},
      {"measurement": "clearance", "setting": "[20]", "result": 15.1, "unit": "mL/min/kg"}
    ]}
  ]
}
